The values below come from ChEMBL document CHEMBL4411275, “Design, synthesis and biological evaluation of quinoline-indole derivatives as anti-tubulin agents targeting the colchicine binding site” (Eur J Med Chem, 2019).

Series [1] deals with K562. The series can be described thus: Antiproliferative activity against human K562 cells after 72 hrs by MTT assay. Format: functional, cell-based. The following applies: K562, 72 h. Summed up:
(§1)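 Cells preincubated 24 h at 37 °C, 5% CO₂. Compounds added at several concentrations in medium with 0.1% DMSO for 72 h. MTT (5 mg/mL in PBS) then added for 4 h, and optical density read at 490 nm. IC50 taken from dose-response curves; mean ± SD of at least three independent experiments.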
For orientation: Tetrazolium assays rely on reduction of a dye to a coloured formazan, in cell work by metabolically active cells.

For series [2], the system named is L02. Nature of the series: Antiproliferative activity against human LO2 cells after 72 hrs by MTT assay. Format: cell-based. The following applies: L02, 72 h. The essentials:
as §1

For series [3], the system named is H22 (Mus musculus). Nature of the series: Antiproliferative activity against mouse H22 cells after 72 hrs by MTT assay. The following applies: H22, 72 h.
Series [4] has as its system MDA-MB-231. The series can be described thus: Antiproliferative activity against human MDA-MB-231 cells after 72 hrs by MTT assay. As to conditions: MDA-MB-231, 72 h. Format: functional, cell-based. Summed up:
as §1

The test system of series [5] is HCT-8. Nature of the series: Antiproliferative activity against human HCT8 cells after 72 hrs by MTT assay. Format: functional, cell-based. The following applies: HCT-8, 72 h. The essentials:
as §1

The subject of series [6] is KB. Nature of the series: Antiproliferative activity against human KB cells after 72 hrs by MTT assay. Format: functional, cell-based. Summed up:
as §1

The subject of series [7] is HepG2. Nature of the series: Antiproliferative activity against human HepG2 cells after 72 hrs by MTT assay. Format: functional, cell-based. The following applies: HepG2, 72 h. The essentials: as §1
Series [8] concerns Bel-7402. Nature of the series: Antiproliferative activity against human Bel7402 cells after 72 hrs by MTT assay. The following applies: Bel-7402, 72 h. Format: functional, cell-based. The essentials: as §1
The nature of series [9]: Antiproliferative activity against human taxol-resistant HCT8/T cells after 72 hrs by MTT assay. Format: functional. The following applies: HCT-8, 72 h. The essentials:
as §1

The nature of series [10]: Antiproliferative activity against human ADR-resistant Bel7402/ADR cells after 72 hrs by MTT assay. Format: functional. The following applies: Bel-7402, 72 h. The essentials:
as §1

In series [11] the test system is A549. Nature of the series: Antiproliferative activity against human A549 cells after 72 hrs by MTT assay. Format: functional, cell-based. As to conditions: A549, 72 h. Summed up: as §1
In series [12] the test system is K562/VCR. The series can be described thus: Antiproliferative activity against human VCR-resistant K562/VCR cells after 72 hrs by MTT assay. Format: functional, cell-based. The essentials: as §1
Series [13] relates to A549/TR. The series can be described thus: Antiproliferative activity against human taxol-resistant A549/TR cells after 72 hrs by MTT assay. Format: functional, cell-based. The essentials: as §1
Series [14] relates to H22 (Mus musculus). Nature of the series: Antitumor activity against mouse H22 cells xenografted in ICR mouse assessed as reduction in tumor weight at 20 mg/kg/day, iv for 21 days relative to control. Further details: scale not given: the % may be the effect or the level left.
The subject of series [15] is H22 (Mus musculus). Nature of the series: Antitumor activity against mouse H22 cells xenografted in ICR mouse assessed as reduction in tumor weight at 6 mg/kg, iv administered every 2 days for 21 days relative to control. Further details: scale not given: the % may be the effect or the level left.
Series [16] is described as follows: Toxicity in ICR mouse xenografted with […] cells assessed as body weight loss at 6 mg/kg, iv administered every 2 days for 21 days. Format: organism-based. The following applies: in vivo. Summed up: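 Five-week-old male ICR mice inoculated subcutaneously in the right flank with 1×10^6 H22 cells. Randomised after one day into groups of eight. Dosed intravenously every 2 days for three weeks. Tumour volume and body weight recorded every 2 days. Tumours then excised and weighed; inhibition (%) = (1 − mean treated tumour weight / mean control tumour weight) × 100.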
A general note: A xenograft is tissue or cells of one species grown in another, often human tumour cells in immunodeficient mice.

The nature of series [17]: Drug resistance index, ratio of IC50 for taxol-resistant human A549/TR cells to IC50 for human A549 cells. Format: functional. The essentials:
(§2)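 Resistant and parental sensitive lines exposed to a range of compound concentrations in medium with 0.1% DMSO for 72 h at 37 °C, 5% CO2, after 24 h pre-culture. MTT added for 4 h, absorbance read at 490 nm. IC50 from dose-response curves, at least three independent experiments. DRI = IC50 resistant / IC50 parental.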

Series [18] can be described thus: Drug resistance index, ratio of IC50 for taxol-resistant human HCT8/T cells to IC50 for human HCT8 cells. Format: functional. Summed up:
as §2

Series [19] concerns the target Tubulin (Sus scrofa, UniProt P02554+P02550). The series can be described thus: Inhibition of porcine brain tubulin polymerization preincubated for 30 mins and measured every 2 mins for 60 mins by spectrophotometric analysis.
The target in series [20] is T1, Tubulin (Sus scrofa) (UniProt P02554+P02550). The series can be described thus: Inhibition of [3H]-colchicine binding to biotinylated porcine tubulin at 5 uM after 2 hrs by SPA relative to control. Format: protein assay. The essentials: (§3)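 Scintillation proximity assay: 0.08 μM [3H]colchicine incubated with biotinylated porcine tubulin (0.5 μg) and test compound for 2 h at 37 °C in 80 mM PIPES pH 6.8, 1 mM EGTA, 10% glycerol, 1 mM MgCl2, 1 mM GTP. Streptavidin SPA beads then added, and bound radioactivity counted by scintillation counter.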

Series [21] has as its target T1, Tubulin (Sus scrofa). The series can be described thus: Inhibition of [3H]-colchicine binding to biotinylated porcine tubulin at 1 uM after 2 hrs by SPA relative to control. Format: protein assay. The essentials:
as §3

Series [22] in a line: Drug resistance index, ratio of IC50 for ADR-resistant human Bel7402/ADR cells to IC50 for human Bel7402 cells. Format: functional. Summed up:
as §2

A short description of series [23]: Drug resistance index, ratio of IC50 for VCR-resistant human K562/VCR cells to IC50 for human K562 cells. Format: functional.

T1 sequence (P02550 whole entry, looked up): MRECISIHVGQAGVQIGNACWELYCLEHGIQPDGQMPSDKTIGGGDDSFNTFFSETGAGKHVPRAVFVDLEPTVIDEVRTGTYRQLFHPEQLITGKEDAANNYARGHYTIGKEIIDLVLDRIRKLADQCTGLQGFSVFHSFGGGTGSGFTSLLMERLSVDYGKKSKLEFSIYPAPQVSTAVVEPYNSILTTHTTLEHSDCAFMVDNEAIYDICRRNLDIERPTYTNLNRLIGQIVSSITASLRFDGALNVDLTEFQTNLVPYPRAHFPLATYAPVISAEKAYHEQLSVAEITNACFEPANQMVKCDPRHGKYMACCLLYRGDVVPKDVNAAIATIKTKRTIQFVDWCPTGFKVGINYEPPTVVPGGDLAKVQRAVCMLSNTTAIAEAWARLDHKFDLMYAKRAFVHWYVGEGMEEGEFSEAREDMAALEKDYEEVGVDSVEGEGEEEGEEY
T1 sequence (P02554 whole entry, looked up): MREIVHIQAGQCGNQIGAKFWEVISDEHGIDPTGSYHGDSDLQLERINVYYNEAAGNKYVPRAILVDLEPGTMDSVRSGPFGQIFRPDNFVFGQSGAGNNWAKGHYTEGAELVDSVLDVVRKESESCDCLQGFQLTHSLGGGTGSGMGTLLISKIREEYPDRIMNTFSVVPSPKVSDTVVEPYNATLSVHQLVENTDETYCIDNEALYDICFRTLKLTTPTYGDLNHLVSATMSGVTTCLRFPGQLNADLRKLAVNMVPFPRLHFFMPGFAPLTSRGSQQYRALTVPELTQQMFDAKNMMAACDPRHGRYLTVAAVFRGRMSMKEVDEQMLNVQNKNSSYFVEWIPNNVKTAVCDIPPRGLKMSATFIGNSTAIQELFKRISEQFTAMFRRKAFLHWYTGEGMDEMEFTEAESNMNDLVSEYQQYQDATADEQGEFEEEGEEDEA

One may read the IC50 as the concentration that gives 50% inhibition. With `C=C(c1ccc2c(ccn2C)c1)c1cc(C=O)nc2ccccc12`, the concentration for half-maximal inhibition (IC50) in series [1] was 94 nM.
For the compound `C=C(c1ccc2[nH]ccc2c1)c1cc(C)nc2ccccc12`, the IC50 in series [2] amounted to 881 nM; in series [3], 184 nM; in [4] it was 204 nM; in series [5], 403 nM; in series [1] it was 121 nM; in [6], 372 nM. Inhibition in series [7] was half-maximal at 377 nM (IC50).
For the compound `C=C(c1ccc2c(ccn2C)c1)c1cc(C(F)(F)F)nc2ccccc12`, it took 446 nM to reach half-maximal inhibition in [1] (IC50).
The compound `C=C(c1ccc2c(ccn2C(C)=O)c1)c1cc(C)nc2ccccc12` showed an IC50 in [1] of 179 nM.
Same read-out and setting: as for `C=C(c1ccc2c(ccn2CF)c1)c1cc(C)nc2ccccc12`, the figure is 153 nM.
In the case of `COc1ccc(/C=C\c2cc(OC)c(OC)c(OC)c2)cc1O` [COMBRETASTATIN A4], the IC50 came out at 46 nM in series [2]; 11 nM in series [8]; 10 nM in series [3]; 87 nM in [9]; 11 nM in series [4]; 58 nM in [10]. Moreover, the concentration for half-maximal inhibition (IC50) was determined as 9 nM in [11]; 57 nM in series [12]; 11 nM in series [5]; 7 nM in series [1]; 175 nM in series [13]; 9 nM in series [7]. For the same compound, the Activity in [14] worked out at 51%.
In [1], `C=C(c1ccc2c(ccn2CC)c1)c1cc(C)nc2ccccc12` returned an IC50 of 31 nM.
In the case of `C=C(c1ccc2c(ccn2C)c1)c1cc(OC)nc2ccccc12`, the IC50 worked out at 197 nM in series [2]; 105 nM in series [3]; 112 nM in series [4]; 103 nM in series [5]; 46 nM in series [1]; 84 nM in [6]. The half-inhibitory concentration (IC50) in [7] stood at 53 nM.
`C=C(c1cc(C)nc2ccccc12)c1cccc2[nH]ccc12` showed an IC50 in [1] of over 1000 nM.
`CC(=O)O[C@H]1C(=O)[C@@]2(C)[C@H]([C@H](OC(=O)c3ccccc3)[C@]3(O)C[C@H](OC(=O)[C@H](O)[C@@H](NC(=O)c4ccccc4)c4ccccc4)C(C)=C1C3(C)C)[C@]1(OC(C)=O)CO[C@@H]1C[C@@H]2O` [PACLITAXEL]: the Activity is 72.7% in series [15] and “Toxic” in [16]. In addition, the IC50 in series [9] was found to be 2590 nM; in [11] it was 18 nM; in series [5], 28 nM; in series [13] it was 1830 nM. Besides, the “Ratio IC50” value in series [17] turned out to be 101.6; in [18] it was 92.5.
Consider `COc1ccc2c(ccn2C(=O)c2cc(C)nc3ccccc23)c1N`, for which inhibition in [1] was half-maximal at 289 nM (IC50).
For orientation: inhibition means the relative decrease from the control value, in per cent. In series [19], `C=C(c1ccc2c(ccn2C)c1)c1cc(C)nc2ccccc12` returned a 50% inhibitory concentration (IC50) of 2540 nM. Moreover, the inhibition in series [20] stood at 89.4%; in series [21], 78.4%.
`COc1ccc2c(ccn2-c2cc(C)nc3ccccc23)c1N` gave an IC50 in [1] of 79 nM.
Same read-out and setting: the result for `C=C(c1ccc2c(ccn2C)c1)c1cc(N(C)C)nc2ccccc12` reads 171 nM.
For the compound `C=C(c1ccc2c(ccn2C)c1)c1cc(C(N)=O)nc2ccccc12`, the half-inhibitory concentration (IC50) in series [1] worked out at 282 nM.
With `COc1cccc2c1C(=O)c1c(O)c3c(c(O)c1C2=O)C[C@@](O)(C(=O)CO)C[C@@H]3O[C@H]1C[C@H](N)[C@H](O)[C@H](C)O1.Cl` [DOXORUBICIN HYDROCHLORIDE], the values for the IC50 in series [8] and in [10] were 274 nM and 1730 nM, respectively. For the same compound, the “Ratio IC50” value in series [22] turned out to be 6.3.
On to `C=C(c1ccc2c(ccn2C)c1)c1cc(NC)nc2ccccc12`, for which the half-inhibitory concentration (IC50) in series [2] worked out at 85 nM; in series [3] it was 25 nM; in series [4], 27 nM; in series [5], 10 nM; in series [1], 5 nM; in series [6] it was 8 nM. Further, half-maximal inhibition in series [7] (IC50) was put at 20 nM.
For the compound `C=C(c1ccc2c(ccn2C(=O)OC(C)(C)C)c1)c1cc(C)nc2ccccc12`, the 50% inhibitory concentration (IC50) in series [1] was over 1000 nM.
On the same count and under the same terms, as for `COc1ccc2c(ccn2-c2cc(C)nc3ccccc23)c1`, the figure is over 1000 nM; as for `Cc1cc(C(C)c2cccc3c2ccn3C)c2ccccc2n1` (centres undefined), over 1000 nM; as for `C=C(c1cc(C)nc2ccccc12)c1cn(C)c2cc(OC)ccc12`, 106 nM.
As for `COc1ccc(/C=C\c2cc(OC)c(OC)c(OC)c2)cc1OP(=O)([O-])[O-].[Na+].[Na+]` [FOSBRETABULIN DISODIUM], the Activity in series [14] is recorded as 62.7%.
As for `C=C(c1ccc2c(ccn2C)c1)c1cc(CO)nc2ccccc12`, the IC50 in [1] turned out to be 123 nM.
On to `COc1ccc2c(C(C)c3cc(C)nc4ccccc34)c[nH]c2c1` (centres undefined), for which, in series [1], the 50% inhibitory concentration (IC50) is over 1000 nM.
Turning to `C=C(c1cc(C)nc2ccccc12)c1c[nH]c2cc(OC)ccc12`, in series [1], the IC50 was over 1000 nM.
Regarding `CC[C@]1(O)C[C@H]2CN(CCc3c([nH]c4ccccc34)[C@@](C(=O)OC)(c3cc4c(cc3OC)N(C=O)[C@H]3[C@@](O)(C(=O)OC)[C@H](OC(C)=O)[C@]5(CC)C=CCN6CC[C@]43[C@@H]65)C2)C1` [VINCRISTINE], the figures for the IC50 in series [12] and in series [1] were 5060 nM and 21 nM, respectively. Also, the “Ratio IC50” value in [23] was found to be 241.
For the compound `C=C(c1cc(C)nc2ccccc12)c1cccc2c1ccn2C`, the concentration for half-maximal inhibition (IC50) in series [1] was over 1000 nM.
Same read-out and setting: the result for `COc1ccc2c(ccn2C(=O)c2cc(C)nc3ccccc23)c1` reads over 1000 nM.
In the case of `Cc1cc(C(C)c2ccc3c(ccn3C)c2)c2ccccc2n1` (centres undefined), the 50% inhibitory concentration (IC50) in series [2] was 214 nM; in [3], 120 nM; in [4], 103 nM; in series [5], 96 nM; in series [1], 37 nM; in [6], 109 nM. In series [7], the half-inhibitory concentration (IC50) is 101 nM.
The compound `C=C(c1ccc2c(ccn2C)c1)c1ccnc2ccccc12` displayed a 50% inhibitory concentration (IC50) in series [1] of 90 nM.
